Screening results from PubChem.
MC4R ag barr – agonists of human melanocortin 4 receptor (MC4R) beta-arrestin | U2OS MC4R beta-arrestin complementation, luminescence; percent of melanotan II response, DMSO zero | actives 0.98% (n = 360,000) | activation, % at 8.9 µM | AID 540308 | P32245;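 active = activation above a per-plate cutoff, the mean activation of sample wells on that plate plus 3 SD, cut at about 8% in these data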
Target sequence (P32245 whole entry, looked up): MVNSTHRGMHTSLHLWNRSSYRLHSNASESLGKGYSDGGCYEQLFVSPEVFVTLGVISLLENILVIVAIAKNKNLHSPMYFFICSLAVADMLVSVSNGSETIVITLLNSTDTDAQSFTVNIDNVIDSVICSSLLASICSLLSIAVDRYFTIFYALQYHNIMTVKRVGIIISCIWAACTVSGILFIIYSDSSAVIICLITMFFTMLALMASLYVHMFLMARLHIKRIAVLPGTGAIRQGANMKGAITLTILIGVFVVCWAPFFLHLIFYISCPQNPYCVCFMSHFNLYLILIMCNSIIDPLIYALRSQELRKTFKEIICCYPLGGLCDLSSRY
MC4R antagonist – human MC4R antagonism in cAMP assay. MC4R-expressing cells, MTII-stimulated cAMP, LANCE TR-FRET. inhibition, % at 6.5 µM. actives 0.48% (n = 360,000). AID 540295;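 active = inhibition above its plate's cutoff, the mean of tested wells on that plate plus 3 SD, cut at about 29% in these data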;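 note: 0% = Melanotan II alone and 100% = Melanotan II plus saturating MCL0020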
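Material: human MC4R-expressing U2OS cells. Probe or stimulus: Melanotan II challenge. Dosing: 6.5 µM single dose. Times: 30-min compound, 1-h challenge, 1-h detection, room temperature. Technique: TR-FRET with Eu-cAMP and labeled anti-cAMP, 671 nm. Replication: singlicate.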
Granule exo inh – blocks lytic granule exocytosis | actives 0.66% (n = 360,000) | TALL-104 LAMP-1 surface exposure, flow cytometry; cells stimulated with thapsigargin and PMA | inhibition, % at 10 µM;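 active = inhibition above about 55%, limit read from the data; inconclusive = no clear call, values can overlap the other calls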
A1 inh – inhibitors of the anti-apoptotic protein A1, read as caspase activation; actives 0.066% (n = 330,000); MEF A1-2A-BIM cells, Caspase-Glo 3/7 luminescence, 3 h; percent of clofoctol response, vehicle zero; caspase activation, % (no concentration beside the values);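 active = over half of replicate activation scores above 10%, or exactly half above 10 with the replicate mean above 10; inconclusive = replicate mean below 10 yet half the replicates above 10; inactive = over half of replicates below 10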
NTR1 agonist – agonists of human neurotensin receptor NTR1; P30989; NTR1-U2OS beta-arrestin-GFP spot imaging, agonist mode; activation, % at 20 µM; actives 0.17% (n = 330,000); AID 493036;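 active = activation at or above 40% of the spot to cytoplasm intensity ratio, with at least 20 cells analyzed; inconclusive = wells under 20 cells, flagged as cytotoxic or low count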;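 note: 0% = DMSO without peptide and 100% = 100 nM NTR1 peptide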
sPLA2-III inh – Blocks human group III sPLA2 activity; Q9NZ20; QFRET BODIPY PC-A2 liposome hydrolysis, fluorescence; inhibition, % at 12.2 µM; actives 0.56% (n = 370,000);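 active = inhibition above mean plus 3 SD of compounds lying within the high and low control bounds, cut at about 19% in these data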;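 note: 0% = median of test compound wells and 100% = no enzyme DMSO wells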
sPLA2 confirm – human GIII-sPLA2 inhibition, confirmation; shares compounds with sPLA2-III inh; recombinant hGIII-sPLA2, BODIPY PC-A2 QFRET fluorescence; inhibition, % at 12.2 µM; actives 34% (n = 2,000); AID 743280;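 active = mean inhibition across triplicates above the hit cutoff set in the earlier primary screen, cut at about 19% in these data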;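 note: 0% = enzyme with DMSO and 100% = DMSO wells lacking enzyme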
BODIPY interf – counter-screen for HGIII-sPLA2 inhibitors: 535nm fluorescence interference. shares compounds with sPLA2-III inh. BODIPY FL product fluorescence interference, QFRET. inhibition, % at 12.2 µM. actives 8.5% (n = 2,000);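 active = average inhibition above the solvent-only control mean plus 3 SD, cut at about 6% in these data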;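 note: 0% = DMSO with substrate plus product and 100% = DMSO with substrate alone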
BODIPY interf DR – 535nm optical interference dose response, HGIII-sPLA2 counter-screen; IC50, µM; shares compounds with sPLA2-III inh; 240 tested, under 10 active; AID 743455; BODIPY FL product fluorescence interference, cell-free;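 active = IC50 at or below 10 µM; inactive = IC50 above 10 µM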
An asterisk follows results filed as active; ? = inconclusive; . = no result given. A selection: hits, their analogues and other compounds. The true share with any hit is near 2.5%.

SMILES | MC4R ag barr | MC4R antagonist | Granule exo inh | A1 inh | NTR1 agonist | sPLA2-III inh | sPLA2 confirm | BODIPY interf | others
Cc1ccc(NC(=O)CN2CCCC2)cc1 | -1 | 0 | -1 | 1 | 0 | 79* | 6 | -4
CC(N)c1csc(Nc2cc(Oc3ccccc3)ncn2)n1 (stereo unspecified) | -2 | -1 | 0 | . | . | 17 | . | .
COC(=O)c1cc(C(=O)OCC(=O)NNC(=O)c2cccs2)cc([N+](=O)[O-])c1 | -3 | 1 | -3 | 0 | 2 | 10 | . | .
NC(c1csc(Nc2cc(Oc3ccccc3)ncn2)n1)c1ccccc1Cl (stereo unspecified) | 0 | 0 | 18 | . | . | 21* | 13 | -3
COc1cc(-c2csc(N3CCC(C(N)=O)CC3)n2)cc(OC)c1OC | . | . | . | . | . | 5 | . | .
COc1cnc(-c2ccccn2)nc1Oc1cccc(C(F)(F)F)c1 | 2 | -3 | -10 | 0 | 1 | 21* | 8 | -16
N#Cc1c(-c2cccs2)cc(C2CC2)nc1SCC(N)=O | -1 | 3 | 3 | 1 | 2 | 35* | 12 | -2
COC(=O)C[C@H]1CC[C@@H]2[C@@H](COc3ccc(NC(=O)C4CCCCC4)cc3C(=O)N2C)O1 | . | . | . | . | . | 5 | . | .
CSCCC(NC(=O)COc1ccccc1)C(=O)OCCOc1ccc(C)cc1 (stereo unspecified) | 1 | 8 | 0 | -1 | -1 | -8 | . | .
Cc1cccc(NC(=S)NNC(=O)c2ccc(O)cc2O)c1C | 1 | 1 | 0 | -1 | 0 | 42* | 33* | 3 | BODIPY interf DR=>122
N=C1C=CC(=C(c2ccc(N)cc2)c2ccc(N)cc2)C=C1 | -3 | -11 | 3 | . | . | 21* | 17 | -1
Cc1nn(CC(=O)Nc2ccc(Cl)cn2)c(C)c1Br | 1 | 4 | -4 | 0 | -1 | 20* | 8 | -4
Cc1ccc(-n2ncc(-c3n[nH]c(=S)o3)c2N)cc1C | 0 | 6 | -8 | . | . | 16 | . | .
O=C(NNC(=O)c1ccc2ccccc2c1O)c1ccccc1Cl | -1 | 4 | -5 | -2 | -1 | 31* | 37* | 3 | BODIPY interf DR=>122
COc1ccc(C(=O)NC(=S)NNC(=O)c2ccc(NC(=O)C(C)C)cc2)cc1 | -1 | -6 | 10 | 0 | 4 | 26* | 27* | -5
COCCOC(=O)C1=C(C)NC(=S)NC1/C=C/c1ccccc1 (stereo unspecified) | -1 | 9 | 1 | -1 | -1 | 22* | 14 | -9
CCc1c(C)sc(NC(=O)c2cccs2)c1C#N | -4 | 7 | -4 | -1 | 4 | 20* | 25* | -3
Cc1ccc(Cl)cc1-c1cc(C(=O)NCC2CCCCC2)[nH]n1 | 3 | 9 | -5 | . | . | 4 | . | .
COc1ccc(Cl)cc1N(C(=O)c1ccco1)C(C(=O)NC1CCCC1)c1ccncc1 (stereo unspecified) | 0 | 8 | 27 | 0 | 1 | -6 | . | .
C(=N\n1cnnc1)/c1cn(Cc2ccccc2)c2ccccc12 | -2 | -2 | 0 | 0 | -1 | -16 | . | .
NC(Cc1ccccc1)c1csc(Nc2nncc3ccccc23)n1 (stereo unspecified) | 2 | 1 | 12 | . | . | 15 | . | .
CN1/C(=C/C(=S)NC(=O)C2(C)CC2(Cl)Cl)C(C)(C)c2ccccc21 (stereo unspecified) | -6 | 3 | 1 | 1 | 2 | 27* | 8 | 3
CCC(=O)NC(c1ccco1)c1cc(Br)c2cccnc2c1O (stereo unspecified) | 0 | 10 | 6 | . | . | 23* | 16 | -8
CCc1cc2c3c(c1)C(C)CC(C)(C)N3C(=O)C2=O (stereo unspecified) | -3 | -28 | 5 | 0 | 10 | 27* | 12 | -4
COc1ccc(-n2ncc3c2CC(C)(C)CC3NC(=O)c2cnc(C)cn2)cc1 (stereo unspecified) | -2 | 7 | 2 | 0 | 0 | 5 | . | .
SMILES | MC4R ag barr | MC4R antagonist | Granule exo inh | A1 inh | NTR1 agonist | sPLA2-III inh | sPLA2 confirm | BODIPY interf | others
COc1ccccc1NC(=O)NNC(=O)c1ccc2ccccc2c1O | -2 | 8 | -1 | 1 | 0 | 30* | 36* | 5 | BODIPY interf DR=>122
Cc1cccc(NC(=O)CN2CCN(CC(=O)Nc3ccc(-c4ccccc4)cc3)CC2)c1C | 1 | 22 | -2 | 1 | 3 | -9 | . | .
Cc1ccccc1C[n+]1cccc2ccccc21 | -2 | 1 | -4 | -1 | 1 | 6 | . | .
CCCCC(=O)Nc1ccc(NC(=S)NC(=O)c2ccco2)cc1OC | 0 | 2 | 6 | -1 | 4 | 31* | 18 | -9
COC(=O)c1ccc(C(=O)OC)c(NC(=S)N2CCC(C)CC2)c1 | 3 | 18 | -3 | -1 | 3 | 22* | 7 | -6
COC(=O)[C@H](C(C)C)N1Cc2nnn(Cc3ccc(C)cc3)c2-c2cc(F)ccc2S1(=O)=O | . | . | . | . | . | -9 | . | .
NC1=NC[C@@H](Cc2ccc(O)cc2)N1CCc1cc(C(F)(F)F)cc(C(F)(F)F)c1 | 2 | 3 | -10 | 1 | -6 | -6 | . | .
Brc1ccc(-c2ncc3ccccn23)cc1 | -1 | 1 | 0 | -1 | 1 | -4 | . | .
CN(C)S(=O)(=O)c1ccc(C(=O)NCCc2ccco2)cc1 | -1 | 3 | -8 | 0 | -1 | 0 | . | .
CC(C)(C)OC(=O)NCc1ccccc1/C=C/S(=O)(=O)NCc1ccccc1 | . | . | . | . | . | -5 | . | .
O=C(NC1CCCC1)C1C(c2ccc(C(F)(F)F)cc2)=Nc2ccccc2N1C(=O)c1cccc(C(F)(F)F)c1 (stereo unspecified) | . | . | 4 | . | . | -1 | . | .
C#CCNC(=O)C[C@@H]1C(=O)N(CC=C)C2=CCCCC[C@]21C(=O)OC | . | . | . | . | . | 3 | . | .
O=C(Nc1nc(-c2ccccn2)cs1)c1ccc(-c2ccccc2F)o1 | 1 | 3 | -6 | -1 | 9 | 21* | 24* | 4
CCc1nccn1CC(=O)c1ccc(O)c(O)c1 | . | . | . | . | . | 6 | . | .
COc1ccccc1C1c2c(ncn(-c3ccccc3)c2=N)Oc2ccc3ccccc3c21 (stereo unspecified) | . | . | . | . | . | 4 | . | .
